# Activity calls are given as the source filed them. Rule as the data show it, unless noted: active = inhibition above about 30%; inactive = the rest.
# Key:
# [1] = SK-BR-3 cell growth inhibitors, pilot screen, 24 h, human (AID 572;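 active = viability at or below 10% of carrier control in both of two separate runs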;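 also: compound exposure lasted between 18 and 24 h rather than exactly 24 h; 100% = carrier-treated control wells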); settings: SK-BR-3 viability, CellTiter-Glo luminescence, at 10 µM, stronger effect = lower value
# [2] = HUVEC growth inhibition – cell-based, human, primary screen (AID 575;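 active = viability at or below 30% in both replicate assays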;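 also: 100% = median of untreated cell wells with 0.1% DMSO on each plate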); settings: HUVEC proliferation, CellTiter-Glo luminescence, 72 h; at 10 µM; stronger effect = lower value
# Summary of the method: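 Test system: primary human umbilical vein endothelial cells. Quantity: 1250 cells/well. Compound: single 10 µM dose, 0.1% DMSO, from 5x medium stock. Timing: 72 h treatment at 37 °C. Detection: ATP-based CellTiter-Glo luminescent read. Benchmarks: vehicle and MePR control wells. Format: 384-well plates coated with collagen.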
# [3] = growth inhibitors of H69AR lung tumor, primary screen, human, duplicate replicates (AID 580;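 active = viability at or under a set limit in both replicates, limit being median viability minus 3 SD, cut at about 48% in these data, passing the limit was not always enough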;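 also: 100% = mean luminescence of untreated wells and 0% = no signal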); settings: H69AR lung tumor cells viability, ATP luminescence, 72 h; at 10 µM; stronger effect = lower value
# [4] = reversal of MRP1-mediated doxorubicin resistance, pilot screen, H69AR cells, doxorubicin co-treatment (AID 601;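 active = viability loss from added drug above about 55%, and viability with drug at most 40%, in both replicates, limit read from the data, passing the limit was not always enough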); settings: CellTiter-Glo, 72 h, at 10 µM; for differential viability (reversal): stronger effect = higher value
# [5] = 384-well plate pilot, post-Golgi transport modulator project, inhibition of yeast transport mutant growth (AID 636; in the data active = inhibition above about 31%); settings: absorbance 615 nm, about 18 h, stronger effect = higher value
# [6] = growth suppression of yeast trafficking mutant, preliminary HTS, modulators of trafficking downstream of Golgi apparatus project, 1536-format plate, OD 615 nm (AID 637); settings: yeast transport mutant growth, absorbance 615 nm, 18 h; stronger effect = higher value
# [7] = H69AR cells + 2 uM doxorubicin, measured here: viability with 2 uM doxorubicin, stronger effect = lower value
# [8] = H69AR cells, compound alone cytotoxicity
Compound,viability [1],viability [2],viability [3],differential viability (reversal) ([4]; H69AR cells + 2 uM doxorubicin),"viability [4, 7]","viability [4, 8]",inhibition [5],inhibition [6]
CC(=O)OCC(=O)[C@@]1(O)CC[C@H]2[C@@H]3CCC4=CC(=O)C=C[C@]4(C)[C@H]3[C@@H](O)C[C@@]21C,82% (inactive),91.5% (inactive),91.1% (inactive),-7.15% (inactive),98.2%,91.1%,1.56% (inactive),-1.83% (inactive)
O=C(CCn1cccc1)N1CCc2ccccc21,104% (inactive),83% (inactive),101% (inactive),13.3% (inactive),87.6%,101%,-2.08% (inactive),2.13% (inactive)
O=C(NCCN1CCOCC1)c1ccc(CS(=O)(=O)Cc2ccccc2F)o1,59% (inactive),102% (inactive),108% (inactive),0.59% (inactive),107%,108%,-3.84% (inactive),1.64% (inactive)
Cc1ccc2nc3c(cc(C(=O)NCC4CCCO4)n3C)c(=O)n2c1 (centres undefined),134% (inactive),110% (inactive),94.9% (inactive),7.85% (inactive),87.1%,94.9%,-0.96% (inactive),25.2% (inactive)
CCCCn1cnc2c1c(=O)n(C)c(=O)n2C,77% (inactive),100% (inactive),100% (inactive),11.1% (inactive),89%,100%,3.24% (inactive),0.18% (inactive)
COC(=O)c1ccc(-c2ccco2)n1Cc1nc(-c2ccc(OC)c(OC)c2)oc1C,125% (inactive),25.9% (active),48.8% (active),-8.4% (inactive),57.2%,48.8%,-4.32% (inactive),4.73% (inactive)
O=C1[C@@H]2C(c3ccccc3Cl)=NO[C@@H]2C(=O)N1Cc1ccccc1,96% (inactive),116% (inactive),104% (inactive),4.24% (inactive),100%,104%,-6.76% (inactive),3.09% (inactive)
Cc1ccc(OCC2Cn3c(nc4c3c(=O)n(C)c(=O)n4C)O2)cc1 (centres undefined),91% (inactive),96% (inactive),93% (inactive),-3% (inactive),96%,93%,-8.36% (inactive),2.91% (inactive)
Cc1nn(-c2ccc(F)cc2)c2sc(C(=O)N3CCCCCC3)cc12,93% (inactive),92% (inactive),78.8% (inactive),-14% (inactive),92.8%,78.8%,-2.7% (inactive),12.2% (inactive)
COc1ccccc1NC(=O)NC(N)=O,102% (inactive),87.7% (inactive),96.4% (inactive),1.88% (inactive),94.5%,96.4%,-5.89% (inactive),7.64% (inactive)
COc1ccc(S(=O)(=O)N2CCN(S(=O)(=O)c3ccc4c(c3)OCCO4)CC2)cc1C,101% (inactive),109% (inactive),88.2% (inactive),17.5% (inactive),70.7%,88.2%,-5.33% (inactive),1.09% (inactive)
Cc1nc(NC2=NCN(CCCN3CCOCC3)CN2)nc2c(C)cccc12,158% (inactive),67.4% (inactive),53.4% (inactive),-12.3% (inactive),65.8%,53.4%,-4.34% (inactive),0.16% (inactive)
CCCCNC(=O)c1nnn(-c2ccccc2)c1N,88% (inactive),113% (inactive),92.2% (inactive),-0.63% (inactive),92.8%,92.2%,4.03% (inactive),2.3% (inactive)
O=S1(=O)C=C(Oc2ccc(F)cc2)c2ccccc21,100% (inactive),101% (inactive),92.5% (inactive),4.02% (inactive),88.5%,92.5%,-7.03% (inactive),1.27% (inactive)
O=C(NC1CC1)c1ccc(S(=O)(=O)NCC2CCCCC2)cc1,112% (inactive),79.4% (inactive),102% (inactive),5.06% (inactive),97%,102%,-6.85% (inactive),-0.32% (inactive)
COc1cccc(N2CCN(Cc3nc(N)nc(Nc4ccccc4)n3)CC2)c1,119% (inactive),89.1% (inactive),75.5% (inactive),-14.5% (inactive),90%,75.5%,-3.77% (inactive),0.16% (inactive)
C=CCOc1ccc(C2/C(=C(\O)c3c(C)[nH]c(C(=O)OC)c3C)C(=O)C(=O)N2CCN(C)C)cc1 (centres undefined),95% (inactive),82.7% (inactive),90.2% (inactive),-5.67% (inactive),95.9%,90.2%,0.52% (inactive),11.5% (inactive)
COc1ccc(-c2ccc(=O)n(Cc3cc(=O)n4ccccc4n3)n2)cc1,102% (inactive),107% (inactive),97% (inactive),5.91% (inactive),91.1%,97%,-3.38% (inactive),4.36% (inactive)

# Source: PubChem BioAssay
